According to ChEMBL document CHEMBL1124918, “Synthesis and evaluation of alpha-[[(2-haloethyl)amino]methyl]-2- nitro-1H-imidazole-1-ethanols as prodrugs of alpha-[(1-aziridinyl)methyl]-2- nitro-1H-imidazole-1-ethanol (RSU-1069) and its analogues which are radiosensitizers and bioreductively activated cytotoxins” (J Med Chem, 1990):

Legend:
V79 [1] = assay: Concentration which reduced survival to 1% following incubation 3 hours with V79 mammalian cells under aerobic (Cair) conditions; type: functional, cell-based; conditions: Cricetulus griseus
Summary of the method: (§1)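 Chinese hamster V79-379A cells, 1.5 × 10⁶ per glass bottle, grown to confluency over 48 h. Exposed for 3 h at 37 °C to a range of agent concentrations in growth medium (pH 7.4), under aerobic or hypoxic conditions. Cells then trypsinized, diluted and plated for colony formation. The ratio is aerobic over hypoxic concentration.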

V79 [2] = assay: Concentration which reduced survival to 1% following incubation 3 hours with V79 mammalian cells under hypoxic (Cnitrogen) conditions; type: functional, cell-based; conditions: Cricetulus griseus; summary of the method: as §1
[3] = Ratio of concentration which reduced V79 cell survival to 1% under aerobic conditions to that of hypoxic conditions; type: functional; summary of the method: as §1
Mus musculus [4] = assay: Maximum tolerated dose was determined for compound administered intraperitoneally in C3H/He mice; type: functional
Summary of the method: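 Female C3H/He mice, 8–12 weeks old, bearing KHT sarcoma. Given ip within 10 min, 0.5 mL/25 g (1 mL/25 g if solubility-limited). Escalating single doses to groups of 2–3 mice; MTD is the highest dose without severe or persistent clinical signs or death within 24 h.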

[5] = Half-life at pH of 7.0 at 4 degree Centigrade; type: ADME; conditions: pH 7
Summary of the method: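 Agent (0.2–0.5 mM) incubated in PBS at pH 7.0 and 4 °C, with pH adjusted right after the solution was made. Aliquots taken at set times were analysed by isocratic HPLC on a CN column, with UV detection at 313 nm. Mobile phase was 10–25% methanol in 10 mM KH2PO4, pH 3.0, at 2 mL min⁻¹. Half-life came from loss of parent compound.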

Mus musculus [6] = assay: Maximum tolerated dose was determined for compound administered intraperitoneally as a suspension in arachis oil in C3H/He mice; type: functional
[7] = Half-life at pH of 5.5-6.0 at 4 degree Centigrade; conditions: pH 5.5-6.0
[8] = Half-life at pH of 5.5-6.0 at 23 degree Centigrade; type: ADME; conditions: pH 5.5
Summary of the method: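 Agent (0.2–0.5 mM) incubated in PBS, with or without NaHCO₃ (24–107 mM), pH adjusted right after preparation, at 23 °C. Aliquots taken over time and checked for loss by isocratic HPLC on a CN column, UV at 313 nm. Mobile phase was 10–25% methanol in 10 mM KH₂PO₄, pH 3.0.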

Structure (SMILES)	Concentration (V79 [1])	Concentration (V79 [2])	Ratio [3]	MTD (Mus musculus [4])	further results
I.O=[N+]([O-])c1nccn1CC(O)CNCCI (centres undefined)	2.4 mM	0.08 mM	30		
O=[N+]([O-])c1nccn1CC(O)CN1CC1 (centres undefined)	0.3 mM	0.003 mM	100	0.4 mM/kg	
Br.C[C@@H](Br)[C@@H](C)NCC(O)Cn1ccnc1[N+](=O)[O-] (some centres undefined)				1 mM/kg	half-life [5]: 30 min
CCNCC(O)Cn1ccnc1[N+](=O)[O-] (centres undefined)				3.9 mM/kg	
CC1(C)N(CC(O)Cn2ccnc2[N+](=O)[O-])C1(C)C (centres undefined)					MTD (Mus musculus [6]): 1.5 mM/kg
CC(C)(CCl)NCC(O)Cn1ccnc1[N+](=O)[O-].Cl (centres undefined)				0.8 mM/kg	half-life [7]: 76 min
CC(C)(Cl)C(C)(C)NCC(O)Cn1ccnc1[N+](=O)[O-].Cl (centres undefined)				1.3 mM/kg	half-life [7]: < 2 min
O=[N+]([O-])c1nccn1CC(O)CNCCO (centres undefined)	70 mM	3.5 mM	20		
C[C@@H]1[C@H](C)N1CC(O)Cn1ccnc1[N+](=O)[O-] (some centres undefined)				3 mM/kg	
Br.O=[N+]([O-])c1nccn1CC(O)CNCCBr (centres undefined)	2.3 mM	0.09 mM	25.5	1 mM/kg	half-life [8]: 30 min
C[C@@H](Cl)[C@@H](C)NCC(O)Cn1ccnc1[N+](=O)[O-].Cl (some centres undefined)				3 mM/kg	half-life [8]: 120 min
Cl.O=[N+]([O-])c1nccn1CC(O)CNCCCl (centres undefined)	5 mM	0.35 mM	14.3	1.5 mM/kg	half-life [8]: > 300 min; half-life [5]: ~280 min
Br.CC(C)(CBr)NCC(O)Cn1ccnc1[N+](=O)[O-] (centres undefined)				1 mM/kg	half-life [7]: < 5 min
Br.CC(C)(Br)C(C)(C)NCC(O)Cn1ccnc1[N+](=O)[O-] (centres undefined)				0.7 mM/kg	half-life [7]: < 2 min
Cl.F.O=[N+]([O-])c1nccn1CC(O)CNCCF (centres undefined)	35 mM	2.5 mM	14		
